Experimental data pooled from the literature.
Target: Interleukin-1 receptor-associated kinase 4 (IRAK4, Homo sapiens, UniProt Q9NWZ3)

CNC(=O)c1cc(Oc2ccc(NC(=O)Nc3ccc(Cl)c(C(F)(F)F)c3)cc2)ccn1
remaining signal (cell-free assay; 0.5 µM): 99.6%

CNC(=O)c1ccc(Nc2ncc(C(F)(F)F)c(NCc3nccnc3N(C)S(C)(=O)=O)n2)cc1
remaining binding (cell-free assay; competition with immobilised ligand; 0.1 µM): 92%

CCN(CC)CCNC(=O)c1c(C)[nH]c(/C=C2\C(=O)Nc3ccc(F)cc32)c1C
inhibition (enzyme activity; inhibitor; 10 µM): 89%

CCCS(=O)(=O)Nc1ccc(F)c(C(=O)c2c[nH]c3ncc(-c4ccc(Cl)cc4)cc23)c1F
inhibition (enzyme activity; inhibitor; 1 µM): < 10%

N#Cc1ccc(Nc2ccc3[nH]c(=O)[nH]c3c2)c(Cl)c1
remaining binding (cell-free assay; competition with immobilised ligand; 1 µM): 100%

O=C(Nc1cnn(-c2csc(C(=O)NC3COC3)c2)c1)Nc1c(F)cccc1Cl
remaining activity (enzyme activity; inhibitor; 5 µM): 97.8%

CS(=O)(=O)Nc1cccc(-c2csc(NC(=O)CSc3nc4nccnc4c(=O)n3CCc3ccccc3)n2)c1
inhibition (enzyme activity; inhibitor; 10 µM): 7%

N#CCCc1ccc2c(c1)-c1[nH]c3ccc([N+](=O)[O-])cc3c1CC(=O)N2
remaining signal (cell-free assay; 0.5 µM): 155%

Oc1cccc(-c2nc(N3CCOCC3)c3oc4ncccc4c3n2)c1
remaining activity (enzyme activity; inhibitor; 10 µM): 119%

CC/C(=N\NC(=O)NCc1cccc(O)c1)c1ccc(O)c(C)c1O
inhibition (enzyme activity; inhibitor; 0.1 µM): -0.4%

N#CC1(c2ccccn2)CCN(Cc2cc(C(=O)N3CCCC3)c(=O)n3ccccc23)CC1
remaining binding (cell-free assay; competition with immobilised ligand; 1 µM): 100%

C=CC(=O)Nc1cc(Nc2nccc(Nc3cc(Cl)c(F)cc3C(C)(C)O)n2)c(OC)cc1N1CC[C@@H](N(C)C)C1
inhibition (enzyme activity; inhibitor; 1 µM): 24%

COc1cc2c(Nc3ccc(Br)cc3F)ncnc2cc1OCC1CCN(C)CC1
remaining signal (cell-free assay; 0.5 µM): 35.3%

FC(F)(F)Oc1cccc(-c2cnc3ccc(-c4ccncc4)nn23)c1
activity vs control (enzyme activity; inhibitor; radiometric; 1 µM): 12%

CN(C)C1CCN(CC#Cc2nn(C3CCCC3)c3nc(NCc4ccccc4)ncc23)C1 (stereo not shown)
inhibition (enzyme activity; inhibitor; FRET; 0.1 µM): 0%

C[C@@]1(Cc2ccc(C#N)cc2)C(=O)N(c2cc(Cl)cc(Cl)c2)c2ncc(C(=O)NC3(c4nc(C5CCC5)no4)CC3)n21
remaining binding (cell-free assay; competition with immobilised ligand; 1 µM): 100%

CC(C)(C)c1nc2c(s1)c1nc(N)ncc1c1ccc(NS(=O)(=O)c3c(F)cccc3F)c(F)c12
remaining activity (enzyme activity; inhibitor; radiometric; 1 µM): 90%

CNc1cccc2cc(C(=O)Nc3ccc(C(=O)O)cc3)c(=O)[nH]c12
inhibition (enzyme activity; inhibitor; 10 µM): 7.7%

C[C@H](c1cccc(C#N)c1)n1cc(Cl)cc(C(N)=O)c1=N
remaining binding (cell-free assay; competition with immobilised ligand; 1 µM): 82%

COc1cc2nccc(Oc3ccc(NC(=O)c4c5n(n(-c6ccc(F)cc6)c4=O)CCCC5)cc3)c2cc1OC
inhibition (enzyme activity; inhibitor; 0.1 µM): -19%

Nc1cnc(N2CCc3cc(S(=O)(=O)Nc4c(F)cc(Cl)cc4F)cc(N4CCCC4=O)c32)nc1
remaining binding (cell-free assay; competition with immobilised ligand; 1 µM): 100%

Cc1ccc(C(=O)NCc2ccsc2)cc1C#Cc1cn(C(C)C)c2ncnc(N)c12
activity vs control (enzyme activity; inhibitor; 1 µM): 88%

Cc1ccc(C(=O)Nc2ccc(CN3CCN(C)CC3)c(C(F)(F)F)c2)cc1C#Cc1cnc2cccnn12
remaining activity (enzyme activity; inhibitor; 23.5 nM): 91%

Cc1sc(C(=O)NC2COC2)cc1-n1cc(NC(=O)Nc2c(F)cccc2Cl)cn1
remaining activity (enzyme activity; inhibitor; 10 µM): 103%

Cc1ccc(NC(=O)c2ccc(C)c(C(F)(F)F)c2)cc1C#Cc1nn(C2CCC(O)CC2)c2ncnc(N)c12 (stereo not shown)
remaining signal (cell-free assay; 10 µM): 101%

Oc1cccc(-c2nc(N3CCOCC3)c3oc4ncccc4c3n2)c1
remaining signal (cell-free assay; 0.5 µM): 104%

CC(C)(O)[C@H]1CC[C@H](Nc2ccc3ncc(-c4cccc(C(F)(F)F)c4)n3n2)CC1
remaining activity (enzyme activity; inhibitor; 1 µM): 64.2%

Cc1cc(C)c(-n2ccn3nc(-c4cccnc4)cc23)cc1NC(=O)c1cc(C#N)cc(S(F)(F)(F)(F)F)c1
remaining binding (cell-free assay; competition with immobilised ligand; 0.1 µM): 100%

COc1cc2ncnc(Nc3ccc(Oc4ccccc4)c(C)c3C)c2cc1OC
inhibition (enzyme activity; inhibitor; 1 µM): -4%

Cc1nccc(COC(=O)N2C[C@@H]3[C@@H](CNC(=O)c4ccc5[nH]nnc5c4)[C@@H]3C2)n1
remaining binding (cell-free assay; competition with immobilised ligand; 1 µM): 87%

COc1cc(Nc2cnc(C#N)c(O[C@H](C)CN(C)C)n2)ncc1-c1cnn(C)c1
remaining activity (enzyme activity; inhibitor; radiometric; 10 µM): 25%
